Experiments:
cell culture = conditions: ref [14] Iwasaki et al., 2014; cited from earlier work
[1] = tested on: MCF-7 estrogen receptor positive breast cancer cells; assay: MTT cytotoxicity assay, MCF-7; format: cell-based, human; conditions: 72 h, 5% FBS
How it was run: (§1)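 Cells plated at 5×10^3/well and attached overnight. Growth media were DMEM:F-12 (1:1) with 10% FBS for MDA-MB-231 and RPMI 1640 with 10% FBS for MCF-7. Test compound or DMSO vehicle applied for 72 h with 5% FBS. MTT added at 0.5 mg/mL final for 3 h at 37°C, 5% CO2, and formazan dissolved in DMSO. A570 read in three wells per condition and normalized to DMSO + 5% FBS. Mean ± SE of three experiments; one-way ANOVA with Bonferroni.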

[2] = tested on: MDA-MB-231 triple-negative breast cancer (TNBC) cells; assay: MTT cytotoxicity assay, MDA-MB-231; format: cell-based, human; conditions: 72 h, 5% FBS
How it was run: as §1

[3] = target: T1, Sigma 2 receptor (Transmembrane Protein 97 (TMEM97)) (Rattus norvegicus, UniProt Q5U3Y7); assay: PDSP radioligand competition-binding assay, sigma 2; conditions: 10 μM (primary criterion)
T1 sequence (Q5U3Y7 1-176): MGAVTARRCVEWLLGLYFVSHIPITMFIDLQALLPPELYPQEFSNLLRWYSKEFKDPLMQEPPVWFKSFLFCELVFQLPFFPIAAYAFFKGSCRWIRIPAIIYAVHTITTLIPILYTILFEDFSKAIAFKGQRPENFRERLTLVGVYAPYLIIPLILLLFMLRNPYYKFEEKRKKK

mice = assay: Open field locomotor behavior; format: in vivo, male C57Bl/6J mice; conditions: ICV 20 μg, 10-minute open field, vs vehicle, unpaired t-test P>0.05
How it was run: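 Male C57Bl/6J mice, 8–10 weeks old, fitted under isoflurane with a right lateral ventricle ICV cannula and allowed one week of recovery. After 1 h habituation in a dim room with 60 dB white noise, mice received 20 µg test compound in 0.5 µL 50% DMSO/50% aCSF over 2 min, or vehicle alone. Open field test began 5 min later; total distance travelled was scored blind. Cannula placement was checked at necropsy.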

[4] = printed "15 M", mean of three experiments

Substance	antitumor cytotoxicity (cell culture)	effect on viability / toxicity in MCF-7 (ER positive) cells ([1]; listed as veraguamide C)	cytotoxicity, MCF7 cells [1, 4]	effect on viability / toxicity in TNBC cells (words) [2]	effect on viability / toxicity in TNBC cells (words) ([2]; listed as veraguamide C)	cytotoxicity, TNBC cells (MDA-MB-231) [2, 4]	Primary: Percent Inhibition of Binding [3]	effect on locomotor behavior (mice)
maedamide	only linear depsipeptide that exhibits antitumor cytotoxicity in cell culture							
veraguamide C		mild toxicity	65%	selectively reduce viability	similar, albeit minor, levels of toxicity	53%	65%	no effect of veraguamide C on total distance traveled compared to vehicle

From article PMC11785078 (bioRxiv, 2025)
